Measurements from ChEMBL document CHEMBL1122383, “Potential tissue-imaging agents: 23-(trimethyl [117mSn]stannyl)-24-nor-5 alpha-cholan-3 beta-ol” (J Med Chem, 1983).
Blank lines part the entries; values can stand above or below the compound they belong to.

How the values were obtained:
Homo sapiens [1] = species on record: Homo sapiens; assay: Adsorbed radiation dose value was calculated to human lungs; format: functional
Outline: (§1)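 Human absorbed dose (rd/mCi) estimated from rat tissue distribution data re-expressed as percent kilogram dose per gram. Fraction of injected dose per human organ = (% kg dose/g × organ weight)/(kg body weight of man × 100). Cumulated activities were derived from these fractions and organ half-times, then combined with Sn-117m S values (rd/μCi-h).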

Homo sapiens [2] = species on record: Homo sapiens; assay: Adsorbed radiation dose value was calculated to human spleen; format: functional; outline: as §1
Homo sapiens [3] = species on record: Homo sapiens; assay: Adsorbed radiation dose value was calculated to human ovaries; format: functional, Female gonad; outline: as §1
Homo sapiens [4] = species on record: Homo sapiens; assay: Adsorbed radiation dose value was calculated to human adrenal; format: functional; outline: as §1
Homo sapiens [5] = species on record: Homo sapiens; assay: Adsorbed radiation dose value was calculated to human total body; format: functional; outline: as §1
Homo sapiens [6] = species on record: Homo sapiens; assay: Adsorbed radiation dose value was calculated to human liver; format: functional; outline: as §1
Rattus norvegicus [7] = assay: Tested for distribution of radioactivity in female rat tissue at 3 day after intravenous administration in kidney; format: ADME, organism-based; settings: in vivo, 72 h
Outline: (§2)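 Rat tissue distribution followed intravenous injection of the tin-117m-labeled steroid into female rats. Adrenals, blood, kidneys, liver and ovaries were counted at the stated day. Values are percent dose/gram, given as the mean and range for three female rats.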

Rattus norvegicus [8] = assay: Tested for distribution of radioactivity in female rat tissue at 7 day after intravenous administration in kidney; format: ADME, organism-based; settings: in vivo, 168 h; outline: as §2
Rattus norvegicus [9] = assay: Tested for distribution of radioactivity in female rat tissue at 14d ay after intravenous administration in blood; format: ADME, organism-based; settings: in vivo; outline: as §2
Rattus norvegicus [10] = assay: Tested for distribution of radioactivity in female rat tissue at 14d ay after intravenous administration in adrenal; format: ADME, organism-based; settings: in vivo; outline: as §2
Rattus norvegicus [11] = assay: Tested for distribution of radioactivity in female rat tissue at 14d ay after intravenous administration in kidney; format: ADME, organism-based; settings: in vivo; outline: as §2
Rattus norvegicus [12] = assay: Tested for distribution of radioactivity in female rat tissue at 7 day after intravenous administration in ovaries; format: ADME, organism-based; settings: in vivo, 168 h; outline: as §2
Rattus norvegicus [13] = assay: Tested for distribution of radioactivity in female rat tissue at 3 day after intravenous administration in blood; format: ADME, organism-based; settings: in vivo, 72 h; outline: as §2
Rattus norvegicus [14] = assay: Tested for distribution of radioactivity in female rat tissue at 7 day after intravenous administration in blood; format: ADME, organism-based; settings: in vivo, 168 h; outline: as §2
Rattus norvegicus [15] = assay: Tested for distribution of radioactivity in female rat tissue at 3 day after intravenous administration in ovaries; format: ADME, organism-based; settings: in vivo, 72 h; outline: as §2
Rattus norvegicus [16] = assay: Tested for distribution of radioactivity in female rat tissue at 21 day after intravenous administration in adrenal; format: ADME, organism-based; settings: in vivo, 504 h; outline: as §2
Rattus norvegicus [17] = assay: Tested for distribution of radioactivity in female rat tissue at 7 day after intravenous administration in liver; format: ADME, organism-based; settings: in vivo, 168 h; outline: as §2
Rattus norvegicus [18] = assay: Tested for distribution of radioactivity in female rat tissue at 21 day after intravenous administration in blood; format: ADME, organism-based; settings: in vivo, 504 h; outline: as §2
Rattus norvegicus [19] = assay: Tested for distribution of radioactivity in female rat tissue at 21 day after intravenous administration in kidney; format: ADME, organism-based; settings: in vivo, 504 h; outline: as §2
Rattus norvegicus [20] = assay: Tested for distribution of radioactivity in female rat tissue at 21 day after intravenous administration in ovaries; format: ADME, organism-based; settings: in vivo, 504 h; outline: as §2
Rattus norvegicus [21] = assay: Tested for distribution of radioactivity in female rat tissue at 7 day after intravenous administration in adrenal; format: ADME, organism-based; settings: in vivo, 168 h; outline: as §2
Rattus norvegicus [22] = assay: Tested for distribution of radioactivity in female rat tissue at 3 day after intravenous administration in liver; format: ADME, organism-based; settings: in vivo, 72 h; outline: as §2
Rattus norvegicus [23] = assay: Tested for distribution of radioactivity in female rat tissue at 3 day after intravenous administration in adrenal; format: ADME, organism-based; settings: in vivo, 72 h; outline: as §2
Rattus norvegicus [24] = assay: Tested for distribution of radioactivity in female rat tissue at 14d ay after intravenous administration in liver; format: ADME, organism-based; settings: in vivo; outline: as §2
Rattus norvegicus [25] = assay: Tested for distribution of radioactivity in female rat tissue at 14d ay after intravenous administration in ovaries; format: ADME, organism-based; settings: in vivo; outline: as §2
[26] = It is the ratio of adrenal to blood measured on day 14 after iv administration in rat.; format: functional, organism-based
Outline: (§3)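 Female rats received an intravenous injection of the tin-117m-labeled steroid. Adrenal/blood and adrenal/liver ratios were calculated from percent dose per gram of tissue at the stated day after injection.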

[27] = It is the ratio of adrenal to blood measured on day 21 after iv administration in rat.; format: functional, organism-based; outline: as §3
[28] = It is the ratio of adrenal to blood measured on day 7 after iv administration in rat.; format: functional, organism-based; outline: as §3
[29] = It is the ratio of adrenal to blood measured on day 3 after iv administration in rat.; format: functional, organism-based; outline: as §3
[30] = It is the ratio of adrenal to blood measured on day1 after iv administration in rat.; format: functional, organism-based; outline: as §3
Rattus norvegicus [31] = assay: Adrenal Uptake was determined on day 3 after iv administration into rat; format: functional, organism-based
Outline: (§4)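 The tin-117m-labeled steroid was injected intravenously into female rats. Adrenal glands were taken at the stated day after injection, up to 21 days. Radioactivity was reported as percent of injected dose, given as the mean and range.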

[32] = It is the ratio of adrenal to liver measured on day 14 after iv administration in rat.; format: functional, organism-based; outline: as §3
Rattus norvegicus [33] = assay: Adrenal Uptake was determined on day 7 after iv administration into rat; format: functional, organism-based; outline: as §4
Homo sapiens [34] = species on record: Homo sapiens; assay: Adsorbed radiation dose value was calculated to human body; format: functional, organism-based
Outline: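 Rat tissue distribution data were converted to percent kilogram dose per gram. The fraction of injected dose in each human organ was taken as (% kg dose/g × organ weight)/(kg body weight × 100). Cumulated activities came from these fractions and organ half-times. Sn-117m S values (rd/µCi-h) then gave the absorbed dose in rd/mCi.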

[35] = It is the ratio of adrenal to liver measured on day 7 after iv administration in rat.; format: functional, organism-based; outline: as §3
Rattus norvegicus [36] = assay: Adrenal Uptake was determined on day1 after iv administration into rat; format: functional, organism-based; outline: as §4
Rattus norvegicus [37] = assay: Adrenal Uptake was determined on day 14 after iv administration into rat; format: functional, organism-based; outline: as §4
[38] = It is the ratio of adrenal to liver measured on day 21 after iv administration in rat.; format: functional, organism-based; outline: as §3
[39] = It is the ratio of adrenal to liver measured on day 3 after iv administration in rat.; format: functional, organism-based; outline: as §3
Rattus norvegicus [40] = assay: Adrenal Uptake was determined on day 21 after iv administration into rat; format: functional, organism-based; outline: as §4
[41] = It is the ratio of adrenal to liver measured on day1 after iv administration in rat.; format: functional, organism-based; outline: as §3

Compound: CC(C)[Te]CCC(C)C1CC[C@H]2[C@@H]3CC[C@H]4CC(O)CCC4(C)[C@H]3CCC12C (some centres not stated)
- Dose (Homo sapiens [1]): 1.3 rd mCi-1
- Dose (Homo sapiens [2]): 1.4 rd mCi-1
- Dose (Homo sapiens [3]): 8 rd mCi-1
- Dose (Homo sapiens [4]): 98 rd mCi-1
- Dose (Homo sapiens [5]): 0.8 rd mCi-1
- Dose (Homo sapiens [6]): 1.6 rd mCi-1

Compound: CC(C)[Te]CCCC(C)C1CCC2C3CC=C4CC(O)CCC4(C)C3CCC12C (configuration not stated)
- Dose (Homo sapiens [1]): 1.9 rd mCi-1
- Dose (Homo sapiens [2]): 34 rd mCi-1
- Dose (Homo sapiens [3]): 13 rd mCi-1
- Dose (Homo sapiens [4]): 210 rd mCi-1
- Dose (Homo sapiens [5]): 1.4 rd mCi-1
- Dose (Homo sapiens [6]): 2 rd mCi-1

- Dose/g (Rattus norvegicus [7]): 0.79%
- Dose/g (Rattus norvegicus [8]): 0.54%
- Dose/g (Rattus norvegicus [9]): 0.15%
- Dose/g (Rattus norvegicus [10]): 7.46%
- Dose/g (Rattus norvegicus [11]): 0.38%
- Dose/g (Rattus norvegicus [12]): 4.9%
- Dose/g (Rattus norvegicus [13]): 0.8%
- Dose/g (Rattus norvegicus [14]): 0.19%
- Dose/g (Rattus norvegicus [15]): 10.99%
- Dose/g (Rattus norvegicus [16]): 2.33%
- Dose/g (Rattus norvegicus [17]): 0.44%
- Dose/g (Rattus norvegicus [18]): 0.1%
- Dose/g (Rattus norvegicus [19]): 0.26%
- Dose/g (Rattus norvegicus [20]): 1.26%
- Dose/g (Rattus norvegicus [21]): 19.37%
- Dose/g (Rattus norvegicus [22]): 2.13%
- Dose/g (Rattus norvegicus [23]): 50.88%
- Dose/g (Rattus norvegicus [24]): 0.2%
- Dose/g (Rattus norvegicus [25]): 2.53%
Compound: Stannanyl complex [listing 1 of 2 here]

Compound: Stannanyl complex [listing 2 of 2 here]
- Ratio [26]: 49.7
- Ratio [27]: 23.3
- Ratio [28]: 102
- Ratio [29]: 63.6
- Ratio [30]: 33.7
- Adrenal uptake (Rattus norvegicus [31]): 2.86
- Ratio [32]: 37.3
- Dose (Homo sapiens [1]): 4.1 rd mCi-1
- Dose (Homo sapiens [2]): 7.7 rd mCi-1
- Adrenal uptake (Rattus norvegicus [33]): 1.1
- Dose (Homo sapiens [34]): 0.77 rd mCi-1
- Dose (Homo sapiens [3]; Female gonad): 4.4 rd mCi-1
- Dose (Homo sapiens [4]): 83 rd mCi-1
- Ratio [35]: 44
- Adrenal uptake (Rattus norvegicus [36]): 2.51
- Adrenal uptake (Rattus norvegicus [37]): 0.34
- Ratio [38]: 16.6
- Ratio [39]: 23.9
- Dose (Homo sapiens [6]): 5.3 rd mCi-1
- Adrenal uptake (Rattus norvegicus [40]): 0.16
- Ratio [41]: 9.1
